Mot1-301 SUMO = SUMOylation pathway inhibition by Mot1-301 growth rescue; growth rescue, % at 18.8 µM; S. cerevisiae Mot1-301 growth rescue, ATP luminescence, 38.5C; percent above DMSO median, 100 means doubled; actives 1% (n = 320,000);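 active means every valid replicate shows activation above 250% relative to neutral control wells; inactive means the rest, any valid replicate at or below 250%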
PolyA inhibitor = inhibitors of polyadenylation in S. cerevisiae; S. cerevisiae SKY197-pL101 polyadenylation reporter, beta-gal luminescence; efflux-impaired pdr1/pdr3 knockout yeast; score 100 = 6 SD above DMSO; activity score, % at 12 µM; actives 0.02% (n = 300,000); AID 1875;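 active means lowest replicate activity score at least 50, where 100 means six control SD above control mean; inconclusive means lowest score under 50 but half or more replicates reach 50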;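 further: yeast exposed to compound for 9 h at 30 °C; higher score means more reporter readthrough which indicates perturbed polyadenylation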
NALP3 yeast inh = inhibitors of NALP3 inflammasome in yeast; Yeast reconstituted NLRP3/ASC/caspase-1, beta-gal luminescence, 24 h; inhibition, % at 10 µM; actives 0.39% (n = 330,000);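 active means inhibition of 50% or more; inactive means inhibition below 50%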
IMP-1 inh = inhibitors of Pseudomonas aeruginosa IMP-1 metallo-beta-lactamase. inhibition, % at 5.6 µM. purified IMP-1, nitrocefin hydrolysis, epi-absorbance fluorescence. actives 0.45% (n = 290,000);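 active means inhibition above the mean plus 3 SD of all compounds in the same screening run, cut at about 4.5% in these data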
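Test system: recombinant IMP-1 enzyme, purified / Medium: HEPES buffer pH 7.1 with ZnSO4 and Brij 35 / Doses: single dose, 5.6 µM / Times: 25 °C, 15 min preincubation, 25 min reaction / Detection: Epi-absorbance via hydrolysed-nitrocefin quenching of white-plate fluorescence, 480/530 nm, EDTA stop / Evaluation: percent inhibition from optical density relative to buffer-blank wells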
VIM-2 inh = blocks Pseudomonas aeruginosa VIM-2 metallo-beta-lactamase; purified VIM-2, nitrocefin hydrolysis, epi-absorbance fluorescence; inhibition, % at 5.6 µM; actives 0.89% (n = 290,000);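 active means inhibition above the mean of all tested compounds plus 3 SD, cutoff set per screening run, cut at about 7.5% in these data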;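 further: red hydrolysis product quenches plate fluorescence so inhibitors raise well fluorescence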
NALP1 inh = inhibitors of NALP1 inflammasome in yeast. AID 2071. inhibition, % at 10 µM. S. cerevisiae NALP1/ASC/caspase-1 growth, X-gal OD620, 72 h. actives 0.61% (n = 280,000); in the data active means inhibition mostly above about 24%, no sharp cut-off; inactive means mostly below about 32%
Hits are given with their value. Compounds with a hit are over-represented: about 2.9% of the library has one in this group of screens.

For Cc1c(CC(=O)O)c(=O)oc2c(C)c(OCc3ccccc3Br)ccc12 the results were Mot1-301 SUMO inactive, PolyA inhibitor inactive, NALP3 yeast inh inactive, IMP-1 inh 6.9, VIM-2 inh inactive and NALP1 inh inactive.
`Cc1ccc2nc(/C(C#N)=C\c3ccc([N+](=O)[O-])o3)[nH]c2c1` gave Mot1-301 SUMO inactive, NALP3 yeast inh inactive, IMP-1 inh inactive, VIM-2 inh inactive and NALP1 inh 52.
CSc1nc2c(c(=O)n1-c1ccc(C)cc1)SCC2 was read as Mot1-301 SUMO inactive, PolyA inhibitor inactive, NALP3 yeast inh inactive, IMP-1 inh inactive, VIM-2 inh inactive and NALP1 inh 28.
O=C(CCc1nnc2ccc(N3CCOCC3)nn12)Nc1ccc(F)cc1F was read as Mot1-301 SUMO inactive, PolyA inhibitor inactive, NALP3 yeast inh inactive, IMP-1 inh inactive, VIM-2 inh inactive and NALP1 inh inactive.
For CCCCn1nnc(NC(=O)c2ccc(-c3ccccc3[N+](=O)[O-])o2)n1 the results were Mot1-301 SUMO inactive, PolyA inhibitor inactive, NALP3 yeast inh inactive, IMP-1 inh inactive, VIM-2 inh inactive and NALP1 inh 30.4.
For O=C(Nn1c(O)c(C=C2N=c3ccccc3=N2)sc1=S)c1ccccc1Cl the results were Mot1-301 SUMO inactive, PolyA inhibitor inactive, NALP3 yeast inh inactive, IMP-1 inh inactive, VIM-2 inh inactive and NALP1 inh inactive.
CC(=O)c1cc(F)ccc1OCC(=O)N1CCCc2ccccc21 was read as Mot1-301 SUMO inactive, PolyA inhibitor inactive, NALP3 yeast inh inactive, IMP-1 inh inactive, VIM-2 inh inactive and NALP1 inh inactive.
Screening O=C(CCCN1C(=O)/C(=C/c2ccccc2)SC1=S)NCCCn1ccnc1 returned Mot1-301 SUMO inactive, PolyA inhibitor inactive, NALP3 yeast inh inactive, IMP-1 inh inactive, VIM-2 inh inactive and NALP1 inh inactive.
CCOC(=O)c1sc2nc[nH]c(=O)c2c1C was read as Mot1-301 SUMO inactive, PolyA inhibitor inactive, NALP3 yeast inh inactive, IMP-1 inh 5.2, VIM-2 inh inactive and NALP1 inh inactive.
`OC(CNCCC1C=Nc2ccccc21)Cn1c2ccc(Cl)cc2c2cc(Cl)ccc21` (stereo not drawn) gave Mot1-301 SUMO inactive, PolyA inhibitor inactive, IMP-1 inh inactive, VIM-2 inh inactive and NALP1 inh 101.1.
`O=C(O)CSc1nnc(-c2ccccc2)o1` gave Mot1-301 SUMO inactive, PolyA inhibitor inactive, NALP3 yeast inh inactive, IMP-1 inh inactive, VIM-2 inh inactive and NALP1 inh inactive.
O=C(NCCN1CCOCC1)c1noc2c1CCc1ccccc1-2 was read as Mot1-301 SUMO inactive, PolyA inhibitor inactive, NALP3 yeast inh inactive, IMP-1 inh inactive, VIM-2 inh inactive and NALP1 inh 23.
`O=C(O)c1ccccc1C(=O)N1CCc2c([nH]c3ccccc23)C1C(F)(F)F` (stereo not drawn) gave Mot1-301 SUMO inactive, PolyA inhibitor inactive, NALP3 yeast inh inactive, IMP-1 inh inactive, VIM-2 inh 11 and NALP1 inh inactive.
`CSCC[C@H](NC(=O)C1CCN(S(=O)(=O)c2ccc(C)cc2)CC1)C(=O)NCC1CCCO1` (stereo partly drawn) gave Mot1-301 SUMO inactive, PolyA inhibitor inactive, NALP3 yeast inh inactive, IMP-1 inh inactive, VIM-2 inh inactive and NALP1 inh inactive.
For C(=C\c1nc(-c2ccccc2)no1)/c1ccccc1 the results were Mot1-301 SUMO inactive, PolyA inhibitor inactive, NALP3 yeast inh inactive, IMP-1 inh inactive, VIM-2 inh inactive and NALP1 inh inactive.
`CC(C)CCN1C(=O)c2ccc(C(=O)OCC(=O)N(CC(C)C)C3CCS(=O)(=O)C3)cc2C1=O` (stereo not drawn) gave Mot1-301 SUMO inactive and NALP3 yeast inh inactive.
CCn1c(SCC(=O)N2CCOCC2)nc2c([nH]c3ccccc32)c1=O was read as Mot1-301 SUMO inactive, PolyA inhibitor inactive, NALP3 yeast inh inactive, IMP-1 inh inactive, VIM-2 inh 8.0 and NALP1 inh inactive.
`Cc1ccc(NCc2ccncc2)c(Br)c1` gave Mot1-301 SUMO inactive, PolyA inhibitor inactive, NALP3 yeast inh inactive, IMP-1 inh inactive, VIM-2 inh inactive and NALP1 inh 32.
`Cc1ccc2[nH]c(C(=O)NCCN3CCCC3)cc2c1` gave Mot1-301 SUMO inactive, PolyA inhibitor inactive, NALP3 yeast inh inactive, IMP-1 inh inactive, VIM-2 inh inactive and NALP1 inh inactive.
O=C(CCC(=O)N(CC(=O)NC1CCCC1)Cc1ccccc1Cl)Nc1nccs1 was read as Mot1-301 SUMO inactive, PolyA inhibitor inactive, NALP3 yeast inh inactive, IMP-1 inh inactive, VIM-2 inh inactive and NALP1 inh inactive.
CCOC(=O)c1cc(-c2ccc(Cl)s2)[nH]n1 was read as Mot1-301 SUMO inactive, PolyA inhibitor inactive, NALP3 yeast inh inactive, IMP-1 inh inactive, VIM-2 inh inactive and NALP1 inh 43.8.
Screening CN1C(=O)C(O)(CC(=O)c2cccnc2)c2ccccc21 (stereo not drawn) returned Mot1-301 SUMO inactive, PolyA inhibitor inactive, NALP3 yeast inh inactive, IMP-1 inh 8.6, VIM-2 inh inactive and NALP1 inh inactive.
`Cn1c(=O)c2sccc2n2c(CCCC(=O)NC3CCN(Cc4ccccc4)CC3)nnc12` gave Mot1-301 SUMO inactive, PolyA inhibitor inactive, NALP3 yeast inh inactive, IMP-1 inh inactive, VIM-2 inh 10.5 and NALP1 inh inactive.
COc1ccccc1C#Cc1ccc2c(=O)c3ccccc3n(C)c2c1 was read as Mot1-301 SUMO inactive, PolyA inhibitor inactive, NALP3 yeast inh inactive, IMP-1 inh 6.8, VIM-2 inh inactive and NALP1 inh inactive.
Screening CCOC(=O)c1c(S(=O)(=O)NCC(=O)Nc2ccc(F)cc2)c(C)n(C)c1C returned Mot1-301 SUMO inactive, PolyA inhibitor inactive, NALP3 yeast inh inactive, IMP-1 inh inactive, VIM-2 inh inactive and NALP1 inh inactive.
Screening COCCn1c(-c2ccc(OC)cc2)cnc1SCC(=O)Nc1ccc(OC)cc1OC returned Mot1-301 SUMO inactive, PolyA inhibitor inactive, NALP3 yeast inh inactive, IMP-1 inh inactive, VIM-2 inh inactive and NALP1 inh inactive.
For O=C(NCc1ccncc1)c1ccc(NS(=O)(=O)c2ccccc2)cc1 the results were Mot1-301 SUMO inactive, PolyA inhibitor inactive, NALP3 yeast inh inactive, IMP-1 inh inactive, VIM-2 inh inactive and NALP1 inh inactive.
`Cc1ccc(NC(=S)N2CCCC(c3nc4ccccc4[nH]3)C2)cc1` (stereo not drawn) gave Mot1-301 SUMO 523, PolyA inhibitor inactive, NALP3 yeast inh inactive, IMP-1 inh inactive, VIM-2 inh inactive and NALP1 inh inactive.
`NS(=O)(=O)c1ccc(CCNC(=O)CN2CCN(c3cccc(Cl)c3)CC2)cc1` gave Mot1-301 SUMO inactive, PolyA inhibitor inactive, NALP3 yeast inh inactive, IMP-1 inh inactive, VIM-2 inh inactive and NALP1 inh inactive.
`COc1ccc(N2CC(O)=C(c3nc(-c4ccccc4)cs3)C2=N)cc1` gave Mot1-301 SUMO inactive, PolyA inhibitor inactive, NALP3 yeast inh inactive, IMP-1 inh inactive and VIM-2 inh inactive.
`COc1ccc(-n2c(SCC(=O)Nc3ccccc3)nc(O)cc2=O)cc1` gave Mot1-301 SUMO inactive, PolyA inhibitor inactive, NALP3 yeast inh inactive, IMP-1 inh inactive and VIM-2 inh inactive.
